Assay outcomes (PubChem)
DSG3 Ab inh: inhibitors of pemphigus antibody binding to DSG3, primary screen, biochemical, bead-based, flow cytometry, scFv-GFP. binding (percent of control), % at 10 µM. DSG3-coupled beads, scFv-anti-DSG3-GFP binding; active compounds read low. actives 0.48% (n = 310,000). AID 588358, 2011. Desmoglein-3 (Homo sapiens), P32926;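 active = binding more than 3 SD below its plate's average and above zero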;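 note: hits lower antibody fragment binding to DSG3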
Target sequence (P32926 whole entry, looked up, the tested form may be a part): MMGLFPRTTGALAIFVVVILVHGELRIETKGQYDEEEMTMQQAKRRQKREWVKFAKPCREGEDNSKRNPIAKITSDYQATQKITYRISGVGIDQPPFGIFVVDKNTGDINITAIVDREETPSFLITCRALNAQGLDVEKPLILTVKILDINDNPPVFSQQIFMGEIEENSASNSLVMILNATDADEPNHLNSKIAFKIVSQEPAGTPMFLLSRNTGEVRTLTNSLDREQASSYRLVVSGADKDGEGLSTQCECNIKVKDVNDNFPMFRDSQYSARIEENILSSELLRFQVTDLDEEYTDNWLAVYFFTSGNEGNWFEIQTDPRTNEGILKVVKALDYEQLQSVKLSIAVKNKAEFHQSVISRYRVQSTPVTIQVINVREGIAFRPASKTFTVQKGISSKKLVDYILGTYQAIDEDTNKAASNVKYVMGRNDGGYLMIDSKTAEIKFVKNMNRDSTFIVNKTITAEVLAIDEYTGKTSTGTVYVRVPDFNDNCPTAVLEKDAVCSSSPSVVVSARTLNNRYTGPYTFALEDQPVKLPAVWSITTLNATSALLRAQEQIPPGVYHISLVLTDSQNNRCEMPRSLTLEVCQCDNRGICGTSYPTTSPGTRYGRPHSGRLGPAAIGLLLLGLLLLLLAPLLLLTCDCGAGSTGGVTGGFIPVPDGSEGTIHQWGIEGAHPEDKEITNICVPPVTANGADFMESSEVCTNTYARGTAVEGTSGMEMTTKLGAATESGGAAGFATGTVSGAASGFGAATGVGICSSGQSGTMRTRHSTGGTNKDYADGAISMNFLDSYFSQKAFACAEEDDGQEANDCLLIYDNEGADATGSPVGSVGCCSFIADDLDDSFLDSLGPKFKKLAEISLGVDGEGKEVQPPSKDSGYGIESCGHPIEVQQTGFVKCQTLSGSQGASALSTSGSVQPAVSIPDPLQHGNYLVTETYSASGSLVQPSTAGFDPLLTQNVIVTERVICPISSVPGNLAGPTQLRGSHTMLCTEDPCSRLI
PolyA inh: polyadenylation inhibitors in yeast reporter cells, primary screen, luminescence, S. cerevisiae; activity score, % at 12 µM; actives 0.02% (n = 300,000); S. cerevisiae SKY197-pL101 polyadenylation reporter, beta-gal luminescence; efflux-impaired pdr1/pdr3 knockout yeast; score 100 = 6 SD above DMSO; AID 1875, 2009;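 active = lowest replicate activity score at least 50, where 100 means six control SD above control mean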;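 note: yeast exposed to compound for 9 h at 30 °C; higher score means more reporter readthrough which indicates perturbed polyadenylation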
NALP1 inh: NALP1 inflammasome inhibitors in reconstituted yeast, colorimetric, S. cerevisiae, triplicate retest; S. cerevisiae NALP1/ASC/caspase-1 growth, X-gal OD620, 72 h; inhibition, % at 10 µM; actives 0.61% (n = 280,000); in the data active = inhibition mostly above about 24%, no sharp cut-off; inactive = mostly below about 32%
NALP3 yeast inh: NALP3 inflammasome inhibitors in reconstituted yeast, primary screen, luminescence, uHTS. Yeast reconstituted NLRP3/ASC/caspase-1, beta-gal luminescence, 24 h. inhibition, % at 10 µM. actives 0.39% (n = 330,000). AID 2825, 2010;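 active = inhibition of 50% or more; inactive = inhibition below 50%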;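 note: plate controls were induced DMSO wells for no effect and uninduced yeast grown without galactose for full effect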
Arrestin-AP2 inh: inhibitors of beta-arrestin/AP2 binding, primary screen, biochemical, GPCR trafficking, flow cytometry. FITC-arrestin peptide / GST-AP2 beads; AP2 beta2 appendage carries R879A mutation. AID 504490, 2011. beta-arrestin 1 C-terminal peptide binding to AP2 beta2-adaptin appendage (human). inhibition, % at 10 µM. actives 0.31% (n = 340,000);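 active = inhibition above a set limit, near 3 SD of compounds lacking own fluorescence, cut at about 54% in these data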;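 note: plate controls were DMSO wells for no effect and 5 µM unlabelled arrestin peptide for full effect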
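Material – GST-tagged AP2 beta2-adaptin appendage (R879A) on 4 µm glutathione beads · Probe or stimulus – fluorescein-tagged arrestin peptide at 50 nM final · Timing – 12 min plus 1 h, RT · Detection – bead flow cytometry, FITC channel · Read-out basis – inhibition as reduced fluorescein signal on beads, percent · Medium – PBS plus Tween 20 (0.05%) and BSA (0.1%)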
ALR H2O2 inh: inhibitors of human ALR sulfhydryl oxidase, primary screen, biochemical, H2O2 detection, HRP-luminol luminescence, single point; FAD-linked sulfhydryl oxidase ALR (Homo sapiens), P55789; purified ALR, DTT oxidation; inhibition, % (test concentration not listed); actives 3.8% (n = 290,000); AID 485317, 2010;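 active = mean replicate inhibition above about 79%, with every replicate also reaching it, limit read from the data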
Active calls of the source: *; · = no result given. A selection: hits, their analogues and other compounds. The true share with any hit is near 4.6%.

SMILES	DSG3 Ab inh	PolyA inh	NALP1 inh	NALP3 yeast inh	Arrestin-AP2 inh	ALR H2O2 inh
CCOc1c(Br)cc(CNc2ccc3c(c2)OCCO3)cc1OC	107	5	-4	17	4	47
COC(=O)C(C)Sc1nc2c(cnn2-c2ccc(Cl)cc2)c(=O)[nH]1 (stereo unspecified)	103	3	10	12	5	0
CC(C)(C)OC(=O)C[C@H]1C/C=C\C[C@@H](CC(=O)N(CCO)Cc2ccccc2)C(=O)N2CCC[C@H]2COC1=O	101	·	·	0	7	-3
CCOc1ccc(-c2cc(C(=O)NN)[nH]n2)cc1	99	-9	9	-8	2	99*
COc1cccc(CN2CCNC(=O)C2CC(=O)NCCCN2CCCC2=O)c1 (stereo unspecified)	102	1	36	6	13	-57
Cc1ccc(C(=O)Nn2cnnc2)cc1Cl	94	1	4	11	8	81*
COc1cnc(SCc2ccc(Cl)cc2)nc1Cl	101	-21	-10	12	3	98*
COc1ccc(-c2nc(CS(=O)(=O)CC(=O)NCCc3cc(OC)ccc3OC)c(C)o2)cc1	99	-16	11	-5	30	99*
CC1CCN(C(=O)c2ccc(S(=O)(=O)Cc3cccc(F)c3)c([N+](=O)[O-])c2)CC1	99	-27	8	19	20	-1
CCc1ncc(CN2CCCCC2C(=O)Nc2ccc(Oc3ccccc3)nc2)cn1 (stereo unspecified)	112	1	4	21	20	3
CCc1ccc(S(=O)(=O)NCC2(N3CCOCC3)CCCCC2)cc1	95	·	·	-1	2	-1
Cc1ccc(NC(=O)c2ccc([N+](=O)[O-])s2)cc1S(=O)(=O)N1CCOCC1	94	·	·	15	17	-26
CC1(C)Nc2ccccc2N(Cc2ccc([N+](=O)[O-])cc2)C1=O	108	-43	-8	14	14	96*
O=C(O)Cc1cccc(=O)c(O)c1C(=O)O	88	·	·	·	48	·
COc1ccc(C(=O)NC(=S)NNC(=O)c2ccco2)cc1	91	-31	-8	-8	0	100*
CCOC(=O)C(=NC1CCS(=O)(=O)C1)NNc1ccccc1Cl (stereo unspecified)	100	15	·	0	-3	99*
O=C(Nc1cccc(S(=O)(=O)NC2=NCCC2)c1)c1cn(-c2ccccc2)nc1-c1ccc(F)cc1	·	·	·	4	-6	·
Cc1ccc(N2CC(C(=O)Nc3cccc(S(=O)(=O)N4CCOCC4)c3)CC2=O)cc1 (stereo unspecified)	97	·	·	·	·	·
CC(=O)Nc1ccc(S(=O)(=O)Nc2nc3ccccc3nc2Nc2ccc(S(N)(=O)=O)cc2)cc1	98	-5	18	3	-3	-6
O=C(c1ccc(N2CCOCC2)cc1)N1CCCC(Nc2ccccc2)C1 (stereo unspecified)	99	-19	27	15	5	73
COc1ccc(OC)c(C(=O)N2CCCC(Nc3ccc(F)cc3)C2)c1 (stereo unspecified)	·	0	22	-5	5	94*
O=C1CSC(=S)N1/N=C/c1cc(Br)ccc1O	·	-10	-3	·	·	98*
Cc1nn(C)cc1-c1n[nH]c(=S)n1-c1ccc(F)cc1	96	-5	2	16	11	62
CCN(CC)CCCNC(=O)c1ccc(S(=O)(=O)Nc2ccc(C)c(C)c2)cc1	112	·	·	9	-6	·
O=C(CSc1ccccc1)Nc1ccc2c(c1)OCCO2	·	-3	0	14	19	-6
SMILES	DSG3 Ab inh	PolyA inh	NALP1 inh	NALP3 yeast inh	Arrestin-AP2 inh	ALR H2O2 inh
Cc1ccsc1CN(C)C(=O)CN1C(=O)NC2(CCCc3ccccc32)C1=O (stereo unspecified)	108	·	·	9	-17	4
O=C(c1ccc2c(c1)OCO2)N1CCN(c2ccccc2)CC1	·	3	3	0	-14	98*
C[C@@H]1CCCCO[C@@H](CN(C)S(=O)(=O)c2cn(C)cn2)[C@@H](C)CN([C@H](C)CO)C(=O)c2cc(N(C)C)ccc2O1	108	·	·	·	·	·
COc1ccc(N(CC2CO2)S(=O)(=O)c2ccc(C)cc2)cc1 (stereo unspecified)	·	6	31	-11	0	-1
Cc1c(Cl)c(-c2n[nH]c(=S)n2CC(C)C)nn1C	126	0	4	9	10	93*
CCN(CC)CCCN=Cc1c(-c2ccccc2)[nH]n(-c2nc3ccccc3s2)c1=O	102	-10	3	0	44	98*
Cc1ccccc1CSCCNC(=O)CSCc1ccc([N+](=O)[O-])cc1	101	4	13	19	4	99*
CC1(C2CC2)NC(=O)N(CC(=O)NCc2ccc(Cl)cc2Cl)C1=O (stereo unspecified)	·	·	·	5	0	-14
CN(/N=C/c1ccc(-c2ccc([N+](=O)[O-])cc2)o1)c1ccccc1	231	-9	-2	28	-27	3
Cc1occc1C(=O)NNC1=CC(=O)CC(C)(C)C1	97	-2	11	11	-21	89*
c1ccc(-c2cc3c(N4CCOCC4)ncnc3s2)cc1	100	-11	18	22	9	97*
N#Cc1ccccc1Cn1c(=O)n(-c2ccc(CC(=O)NCc3ccco3)cc2)c(=O)c2sccc21	103	-10	28	7	4	-2
CCn1c(SCC(=O)Nc2cc(OC)ccc2OC)nc2c(c1=O)SCC2	105	-8	14	4	-10	-10
COc1cc(/C=N/NC(=O)c2cccc(S(=O)(=O)N3CCCC3)c2)cc(OC)c1O	97	-1	·	-16	20	99*
CNC(=S)N1CCN(c2cccc(OC)c2)CC1	102	28	6	13	-2	99*
COc1ccc(OC)c(C2C3=C(COC3=O)Nc3cc4c(cc32)OCO4)c1 (stereo unspecified)	102	-6	26	23	-1	99*
NS(=O)(=O)c1ccc(CNC(=O)c2sccc2-c2ccccc2)cc1	·	10	5	9	-2	-2
COc1ccccc1C(NC(=O)CC(C)C)c1c(O)ccc2ccccc12 (stereo unspecified)	124	-12	3	11	2	-105
CCOC(=O)N1CCN(C(=O)CSCc2ccccc2Cl)CC1	91	3	29	-7	14	99*
CCC(C(=O)NC(C)(C)C)N(Cc1ccc(F)cc1)C(=O)c1snc(C(N)=O)c1N (stereo unspecified)	119	12	20	11	3	-1
O=C(O)c1ccc(N/N=C/c2cc(Br)cs2)cc1	107	24	-10	11	11	98*
COc1cc(NS(=O)(=O)c2ccc(NC(=O)NC3CCCCC3)cc2)nc(OC)n1	94	5	·	-4	25	98*
CCOC(=O)CN1C(=O)/C(=C/c2ccccc2Br)Oc2ccccc21	-3.0*	-14	5	16	30	-4
CCCN1CCC(=O)N([C@H](CSc2ccc(OC)cc2)CC(C)C)CC1	112	-1	6	6	-9	99*
